Square brackets hold non-standard residues; d marks the D form. Peptide text beside a SMILES is read from it. * marks the point of attachment. dNMeF = CN[C@H](Cc1ccccc1)C(=O)O; Tic = O=C(O)[C@@H]1Cc2ccccc2CN1; Cha = N[C@@H](CC1CCCCC1)C(=O)O; NMeL = CN[C@@H](CC(C)C)C(=O)O; dNMeL = CN[C@H](CC(C)C)C(=O)O; dNMeV = CN[C@@H](C(=O)O)C(C)C; dAbu = CC[C@@H](N)C(=O)O; Abu = CC[C@H](N)C(=O)O; Cbz = O=C(OCc1ccccc1)*; Bn = c1ccc(C*)cc1
Legend:
BXPC-3 = experiment: Cytotoxicity against human BxPC3 cells after 56 hrs by [3H]thymidine uptake assay; assay type: functional
Summary of the method: (§1)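 Cells seeded at 2000–2500/well in DMEM with L-glutamine, 10% FBS and 1% penicillin-streptomycin. […] After 56 h, 3H-thymidine was added for 16 h more (72 h total), then cells were harvested and counted (CPM). Inhibition = 1 − CPM treated/DMSO; IC50 taken from curves, mean and SEM.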

[1] = Cytotoxicity against human PL45 cells after 56 hrs by [3H]thymidine uptake assay; assay type: functional; summary of the method: as §1

Compound | growth inhibition (GI) (BXPC-3) | growth inhibition (GI) [1]
CC(C)C[C@@H]1NC(=O)[C@H](CC(C)C)NC(=O)[C@@H]2Cc3ccccc3CN2C(=O)[C@H](CC(C)C)NC(=O)[C@H](C(C)C)NC1=O (cyclo(LLVL[Tic])) | 54% | 35%
CC(C)[C@@H]1NC(=O)[C@H](Cc2ccccc2)NC(=O)[C@@H](COCc2ccccc2)NC(=O)[C@H](C(C)C)NC(=O)[C@H](C(C)C)NC1=O (cyclo(FVVV[dS](Bn))) | 17% | 28%
CC[C@@H]1NC(=O)[C@H](CC(C)C)NC(=O)[C@H](CC(C)C)NC(=O)[C@H](Cc2ccccc2)NC(=O)[C@@H](CC(C)C)NC1=O (cyclo([Abu][dL]FLL)) | 34% | 23%
CC(C)C[C@@H]1NC(=O)[C@H](C(C)C)N(C)C(=O)[C@@H](CCCCNC(=O)OCc2ccccc2)NC(=O)[C@@H](Cc2ccccc2)NC(=O)[C@H](Cc2ccccc2)NC1=O | 55% | 65%
CC(C)C[C@@H]1NC(=O)[C@@H](Cc2ccccc2)NC(=O)[C@@H](CC(C)C)NC(=O)[C@@H](C(C)C)NC(=O)[C@H](CCCCNC(=O)OCc2ccccc2)NC1=O (cyclo(K(Cbz)[dV][dL][dF]L)) | 38% | 12%
CC(C)C[C@@H]1NC(=O)[C@H](C(C)C)N(C)C(=O)[C@@H](CCCCN)NC(=O)[C@@H](Cc2ccccc2)NC(=O)[C@H](Cc2ccccc2)NC1=O | 8% | 5%
CC(C)C[C@@H]1C(=O)N[C@H](Cc2ccccc2)C(=O)N[C@H](CC(C)C)C(=O)N[C@H](CC(C)C)C(=O)N[C@H](C(C)C)C(=O)N1C (cyclo([dF][dL][dL][dV][dNMeL])) | 30% | 11%
CC[C@H]1NC(=O)[C@H](C(C)C)NC(=O)[C@H](C(C)C)NC(=O)[C@H](Cc2ccccc2)NC(=O)[C@H](C(C)C)NC1=O (cyclo(FVV[dAbu]V)) | 26% | 32%
CC(C)C[C@@H]1NC(=O)[C@H](C(C)C)NC(=O)[C@H](CC(C)C)NC(=O)[C@@H](CC(C)C)NC(=O)[C@H](Cc2ccccc2)NC1=O | 29% | 29%
CC(C)C[C@@H]1NC(=O)[C@H](Cc2ccccc2)NC(=O)[C@H](CC(C)C)NC(=O)[C@@H](CO)NC(=O)[C@H](CC(C)C)NC1=O (cyclo(FLL[dS]L)) | 22% | 25%
CC(C)C[C@@H]1NC(=O)[C@H](Cc2ccccc2)NC(=O)[C@H](CC(C)C)NC(=O)[C@H](C(C)C)NC(=O)[C@@H](CC(C)C)NC1=O | 0% | 0%
CC(C)C[C@@H]1NC(=O)[C@H](C(C)C)N(C)C(=O)[C@H](CC(C)C)NC(=O)[C@@H](Cc2ccccc2)NC(=O)[C@H](Cc2ccccc2)NC1=O | 3% | 21%
CC(C)C[C@@H]1NC(=O)[C@H](CC(C)C)NC(=O)[C@@H](Cc2ccccc2)NC(=O)[C@@H](CC(C)C)NC(=O)[C@@H](C(C)C)NC1=O | 42% | 44%
CC(C)C[C@@H]1NC(=O)[C@H](Cc2ccccc2)NC(=O)[C@H](CC(C)C)NC(=O)[C@@H](C(C)C)N(C)C(=O)[C@H](CC(C)C)NC1=O | 34% | 29%
CC(C)C[C@@H]1NC(=O)[C@H](C(C)C)NC(=O)[C@H](CCCCNC(=O)OCc2ccccc2)NC(=O)[C@H](CC(C)C)N(C)C(=O)[C@H](Cc2ccccc2)NC1=O (cyclo(F[NMeL]K(Cbz)VL)) | 35% | 36%
CC(C)C[C@@H]1NC(=O)[C@H](Cc2ccccc2)NC(=O)[C@@H](CC(C)C)N(C)C(=O)[C@@H](C(C)C)N(C)C(=O)[C@H](CC(C)C)NC1=O (cyclo(FLL[dNMeV][dNMeL])) | 0% | 22%
CC(C)C[C@@H]1NC(=O)[C@H](C(C)C)NC(=O)[C@H](CCCCN)NC(=O)[C@H](CC(C)C)N(C)C(=O)[C@H](Cc2ccccc2)NC1=O (cyclo(F[NMeL]KVL)) | 11% | 9%
CC(C)C[C@H]1NC(=O)[C@@H](Cc2ccccc2)NC(=O)[C@@H](CC(C)C)NC(=O)[C@@H](C(C)C)N(C)C(=O)[C@@H](CC(C)C)NC1=O | 31% | 6%
CC(C)C[C@@H]1NC(=O)[C@H](Cc2ccccc2)NC(=O)[C@@H](Cc2ccccc2)N(C)C(=O)[C@H](C(C)C)NC(=O)[C@H](CCCCN)NC1=O (cyclo(FLKV[dNMeF])) | 30% | 26%
CC(C)C[C@@H]1NC(=O)[C@H](Cc2ccccc2)NC(=O)[C@H](CC(C)C)NC(=O)[C@@H](C(C)C)NC(=O)[C@@H](CC(C)C)NC1=O | 12% | 14%
CC(C)C[C@@H]1NC(=O)[C@H](Cc2ccccc2)NC(=O)[C@H](CC(C)C)N(C)C(=O)[C@H](C(C)C)NC(=O)[C@H](CC(C)C)NC1=O (cyclo(FLLV[NMeL])) | 0% | 0%

Compound | growth inhibition (GI) (BXPC-3) | growth inhibition (GI) [1]
CC(C)C[C@@H]1C(=O)N[C@H](CC(C)C)C(=O)N(C)[C@H](C(C)C)C(=O)N[C@H](CC(C)C)C(=O)N[C@H](Cc2ccccc2)C(=O)N1C (cyclo([dF][dNMeL][dL][dNMeV][dL])) | 25% | 0%
CC(C)C[C@@H]1NC(=O)[C@H](Cc2ccccc2)NC(=O)[C@@H](Cc2ccccc2)N(C)C(=O)[C@H](C(C)C)NC(=O)[C@H](CCCCNC(=O)OCc2ccccc2)NC1=O (cyclo(FLK(Cbz)V[dNMeF])) | 0% | 44%
CC(C)C[C@@H]1NC(=O)[C@H](C(C)C)NC(=O)[C@@H](CC(C)C)NC(=O)[C@@H](CC(C)C)NC(=O)[C@H](Cc2ccccc2)NC1=O | 0% | 14%
CC(C)C[C@@H]1NC(=O)[C@H](Cc2ccccc2)NC(=O)[C@@H](CC(C)C)NC(=O)[C@H](C(C)C)NC(=O)[C@H](CC(C)C)NC1=O | 34% | 41%
CC(C)C[C@@H]1NC(=O)[C@H](Cc2ccccc2)NC(=O)[C@@H](Cc2ccccc2)N(C)C(=O)[C@H](C(C)C)NC(=O)[C@H](CC2CCCCC2)NC1=O | 21% | 44%
CC(C)[C@@H]1NC(=O)[C@H](Cc2ccccc2)NC(=O)[C@H](C(C)C)NC(=O)[C@@H](C(C)C)NC(=O)[C@H](C(C)C)NC1=O (cyclo(FVV[dV]V)) | 11% | 25%
CC(C)C[C@@H]1NC(=O)[C@H](C(C)C)NC(=O)[C@H](CC(C)C)N(C)C(=O)[C@H](CC(C)C)NC(=O)[C@H](Cc2ccccc2)NC1=O (cyclo(FL[NMeL]VL)) | 52% | 23%
CC(C)C[C@@H]1NC(=O)[C@H](C(C)C)NC(=O)[C@H](CC(C)C)N(C)C(=O)[C@@H](CC(C)C)NC(=O)[C@H](Cc2ccccc2)NC1=O (cyclo(F[dL][NMeL]VL)) | 71% | 25%
CC(C)C[C@@H]1C(=O)N[C@H](CC(C)C)C(=O)N[C@H](C(C)C)C(=O)N(C)[C@H](CC(C)C)C(=O)N[C@H](Cc2ccccc2)C(=O)N1C | 33% | 6%
CC(C)C[C@@H]1NC(=O)[C@H](CC(C)C)NC(=O)[C@@H](Cc2c[nH]c3ccccc23)NC(=O)[C@H](CC(C)C)NC(=O)[C@H](C(C)C)NC1=O (cyclo(LLVL[dW])) | 30% | 18%
CC(C)[C@@H]1NC(=O)[C@H](CC2CCCCC2)NC(=O)[C@H](COCc2ccccc2)NC(=O)[C@H](Cc2ccccc2)NC(=O)[C@@H](Cc2ccccc2)N(C)C1=O | 44% | 40%
CC(C)C[C@@H]1NC(=O)[C@H](Cc2ccccc2)NC(=O)[C@@H](CC(C)C)NC(=O)[C@@H](C(C)C)NC(=O)[C@H](CC(C)C)NC1=O | 33% | 41%
CC(C)[C@@H]1NC(=O)[C@H](CC2CCCCC2)NC(=O)[C@H](CO)NC(=O)[C@H](Cc2ccccc2)NC(=O)[C@@H](Cc2ccccc2)N(C)C1=O (cyclo([Cha]V[dNMeF]FS)) | 34% | 11%
CC(C)C[C@@H]1NC(=O)[C@@H](Cc2ccccc2)NC(=O)[C@@H](CC(C)C)NC(=O)[C@@H](C(C)C)NC(=O)[C@H](CCCCN)NC1=O (cyclo(K[dV][dL][dF]L)) | 28% | 0%
CC(C)C[C@@H]1NC(=O)[C@@H](Cc2ccccc2)NC(=O)[C@H](CC(C)C)NC(=O)[C@@H](C(C)C)N(C)C(=O)[C@H](CC(C)C)NC1=O | 31% | 36%
CC(C)C[C@@H]1NC(=O)[C@H](Cc2ccccc2)NC(=O)[C@@H](Cc2ccccc2)NC(=O)[C@H](C(C)C)NC(=O)[C@H](CC(C)C)NC1=O | 55% | 39%
CC(C)C[C@H]1NC(=O)[C@@H](Cc2ccccc2)NC(=O)[C@@H](CC(C)C)NC(=O)[C@@H](C(C)C)NC(=O)[C@@H](CC(C)C)NC1=O | 30% | 17%
CC(C)C[C@@H]1NC(=O)[C@@H](Cc2ccccc2)NC(=O)[C@H](C(C)C)NC(=O)[C@@H](CC(C)C)NC(=O)[C@@H](CC(C)C)NC1=O (cyclo(L[dL][dL]V[dF])) | 23% | 21%
CC(C)C[C@@H]1NC(=O)[C@H](Cc2ccccc2)NC(=O)[C@H](CC(C)C)NC(=O)[C@@H](C(C)C)NC(=O)[C@H](CC(C)C)NC1=O | 22% | 45%
CC(C)C[C@@H]1NC(=O)[C@H](Cc2ccccc2)NC(=O)[C@H](CC(C)C)NC(=O)[C@H](C(C)C)NC(=O)[C@H](CC(C)C)NC1=O | 42% | 25%
CC(C)C[C@@H]1NC(=O)[C@H](Cc2ccccc2)NC(=O)[C@H](CC(C)C)NC(=O)[C@@H](Cc2ccccc2)NC(=O)[C@H](CC(C)C)NC1=O (cyclo(FLL[dF]L)) | 8% | 33%
